In ChEMBL document CHEMBL5260806, “Hydrogen peroxide activated quinone methide precursors with enhanced DNA cross-linking capability and cytotoxicity towards cancer cells” (Eur J Med Chem, 2017) one finds inhibition of growth, GI50 and IC50 data, which are given here for one compound.

One test relates to NCI/ADR-RES. In words: Anticancer activity against human NCI/ADR-RES cells assessed as cell growth inhibition at 10 uM incubated for 48 hrs by sulforhodamine B assay. The test is classed as functional. The settings on record: read-out: GI. In a few lines:
(§1)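 NCI DTP 60-cell-line screen run at National Cancer Institute. Cells grown in RPMI 1640 with 5% fetal bovine serum and 2 mM L-glutamine, seeded at 5,000–40,000 cells/well depending on doubling time. Single-dose screen at 10 µM gives growth percentage; dose-response series gives GI50.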
In general terms: In SRB staining, fixed cells bind dye roughly in proportion to their protein.

Another test concerns HOP-92. In words: Anticancer activity against human HOP-92 cells assessed as cell growth inhibition at 10 uM incubated for 48 hrs by sulforhodamine B assay. As to conditions: read-out: GI. The test is classed as functional. Summed up:
(§2)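 NCI-60 screen: cell lines grown in RPMI 1640 with 5% FBS and 2 mM L-glutamine, plated in 96-well plates at 5,000–40,000 cells/well depending on doubling time. Each line has one single-dose arm at 10 µM and one dose-response arm giving GI50.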

The next test relates to SNB-19. In words: Anticancer activity against human SNB-19 cells assessed as cell growth inhibition incubated for 48 hrs by sulforhodamine B assay. The test is classed as functional.
In another test the test system is NCI-H322M. In words: Anticancer activity against human NCI-H322M cells assessed as cell growth inhibition at 10 uM incubated for 48 hrs by sulforhodamine B assay. The test is classed as functional. As to conditions: read-out: GI. Summed up: as §1
For another test, the system named is UO-31. In words: Anticancer activity against human UO-31 cells assessed as cell growth inhibition at 10 uM incubated for 48 hrs by sulforhodamine B assay. The test is classed as functional. As to conditions: read-out: GI.
In a further test the test system is RPMI-8226. In words: Anticancer activity against human RPMI-8226 cells assessed as cell growth inhibition at 10 uM incubated for 48 hrs by sulforhodamine B assay. The test is classed as functional. The settings on record: read-out: GI. In a few lines: as §1
A further test deals with EKVX. In words: Anticancer activity against human EKVX cells assessed as cell growth inhibition at 10 uM incubated for 48 hrs by sulforhodamine B assay. The format is functional. As to conditions: read-out: GI. In a few lines:
as §2

The test system of another test is SNB-75. In words: Anticancer activity against human SNB-75 cells assessed as cell growth inhibition incubated for 48 hrs by sulforhodamine B assay. The format is functional.
In another test the test system is MOLT-4. In words: Anticancer activity against human MOLT-4 cells assessed as cell growth inhibition incubated for 48 hrs by sulforhodamine B assay. The format is functional. Summed up: as §1
The test system of a further test is SW-620. In words: Anticancer activity against human SW620 cells assessed as cell growth inhibition incubated for 48 hrs by sulforhodamine B assay. The test is classed as functional.
In another test the test system is DU-145. In words: Anticancer activity against human DU-145 cells assessed as cell growth inhibition at 10 uM incubated for 48 hrs by sulforhodamine B assay. The test is classed as functional. As to conditions: read-out: GI. In a few lines:
as §2

For a further test, the system named is MDA-MB-435. In words: Anticancer activity against human MDA-MB-435 cells assessed as cell growth inhibition at 10 uM incubated for 48 hrs by sulforhodamine B assay. As to conditions: read-out: GI. The format is functional. In a few lines: as §1
Test [1] concerns A498. In words: Anticancer activity against human A498 cells assessed as cell growth inhibition at 10 uM incubated for 48 hrs by sulforhodamine B assay. The format is functional. As to conditions: read-out: GI. In a few lines:
as §2

The test system of the next test is SK-OV-3. In words: Anticancer activity against human SK-OV-3 cells assessed as cell growth inhibition incubated for 48 hrs by sulforhodamine B assay. The format is functional.
The subject of the next test is MDA-MB-468. In words: Anticancer activity against human MDA-MB-468 cells assessed inhibition of cell growth after 48 hrs by CellTiter-Glo luminescent assay. The format is functional, cell-based. The settings on record: MDA-MB-468, 48 h. Summed up: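 Cells grown in RPMI 1640 with 5% fetal bovine serum and 2 mM L-glutamine, seeded at 5,000–10,000 cells/well in 384-well plates, preincubated 2–3 h at 37°C, 5% CO2. DMSO stocks (20 mM) serially diluted 2-fold ten times, then added at 1:100. Exposure 48 h at 37°C. Viability read by CellTiter-Glo luminescence after 10 min at room temperature; IC50 derived.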
In general terms: ATP-based viability assays read luminescence as a measure of living cells.

Another test relates to K562. In words: Anticancer activity against human K562 cells assessed as cell growth inhibition at 10 uM incubated for 48 hrs by sulforhodamine B assay. The format is functional. As to conditions: read-out: GI. Summed up:
as §2

In test [2] the test system is A498. In words: Anticancer activity against human A498 cells assessed inhibition of cell growth after 48 hrs by CellTiter-Glo luminescent assay. The format is functional, cell-based. The settings on record: A498, 48 h. In a few lines: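 Human tumour cells kept in RPMI 1640 with 5% FBS and 2 mM L-glutamine, seeded at 5,000–10,000 cells/well and left 2–3 h at 37°C, 5% CO2. Drugs taken from 20 mM DMSO stocks, serially halved ten times in DMSO, then added at 1:100 dilution. Cells exposed for 48 h at 37°C. Viability read by CellTiter-Glo luminescence after 10 min at room temperature.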

A further test relates to HCT-15. In words: Anticancer activity against human HCT-15 cells assessed as cell growth inhibition at 10 uM incubated for 48 hrs by sulforhodamine B assay. The test is classed as functional. As to conditions: read-out: GI. In a few lines: as §2
The subject of a further test is UACC-62. In words: Anticancer activity against human UACC-62 cells assessed as cell growth inhibition at 10 uM incubated for 48 hrs by sulforhodamine B assay. The format is functional. As to conditions: read-out: GI.
Another test relates to SK-MEL-28. In words: Anticancer activity against human SK-MEL-28 cells assessed as cell growth inhibition incubated for 48 hrs by sulforhodamine B assay. The test is classed as functional. In a few lines:
as §1

The GI50 is the concentration that inhibits growth by half. A word on the IC50: it is the concentration that gives 50% inhibition. Regarding `COc1cc(CBr)c(B2OC(C)(C)C(C)(C)O2)c(CBr)c1`, the inhibition of growth at 10 µM in the test on NCI/ADR-RES, in the test with HOP-92, with NCI-H322M, in the test on UO-31, with RPMI-8226 and with EKVX was under 50% each time. The inhibition of growth at 10 µM with DU-145, with MDA-MB-435, with A498 [1], in the test with K562, with HCT-15 and in the test on UACC-62 was under 50% in each case. The GI50 with SNB-19, with SNB-75, with MOLT-4, with SW-620, with SK-OV-3 and in the test with SK-MEL-28 was 2000 nM throughout. Also, the figures for the IC50 in the test with MDA-MB-468 and with A498 [2] were 9000 nM and 18100 nM, respectively.
